# INS-1E ATP HTS – INS-1E beta cell protection from cytokine death; INS-1E cytokine-induced death, ATP luminescence, 48 h; normalised: neutral wells 0, positive control 100; protection from cytokine-induced ATP loss, % at 10 µM; 0.1% of 20,000 active;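 active = mean replicate protection from cytokine-induced ATP loss at least 50% and at least 75% of replicates each reaching 50%; inconclusive = meets only one of the two criteria, mean or replicate share; inactive = fails both the mean and replicate share criteria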
#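 Assay system: INS-1E rat insulinoma cells. Amount: 8000 cells per well. Medium: phenol-red-free RPMI with 5% fetal bovine serum. Reagent: IL-1β, TNF-α and IFN-γ cytokine mix. Doses: one compound concentration, pin transfer. Schedule: 48 h co-treatment, 10 min post-lysis read. Detection: CellTiter-Glo luminescence measuring cellular ATP.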
# T cruzi intra – inhibitors of intracellular Trypanosoma cruzi | intracellular Trypanosoma cruzi in host cells, plate reader | AID 651903 | activity score (inhibition), % at 5.01 µM | 4.9% of 22,000 active; in the data active = activity score above about 55%; inconclusive = no clear call, values can overlap the other calls;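 note: parasites and compound incubated about four days before reading; 0% = median of neutral control wells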
# A1 apoptosis 2 – compounds inhibiting A1, read as caspase activation. MEF A1-2A-BIM cells, caspase-Glo luminescence, 3 h; percent of clofoctol response, DMSO zero. AID 2465. caspase activation, % (test concentration not listed). 24,000 tested, under 10 active; in the data active = caspase activation above about 5.9%; inconclusive = no clear call, values can overlap the other calls; inactive = below about 2.2%
#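 Test system – A1-2A-BIM-expressing MEF cells · Input – 2500 cells/well · Medium – RPMI-1640 growth medium with 10% FBS · Compound dosing – 50 nL pinned compound · Timing – 3 h compound exposure at 37 °C · Technique – Caspase-Glo luminescence (DEVD substrate) · Evaluation – Caspase-3/7 activity from luminescence increase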
# Numbers without * were called inactive; ? = inconclusive; nt = no result shown. Shown is part of a subset that was picked to be rich in hits.
SMILES,INS-1E ATP HTS,T cruzi intra,A1 apoptosis 2
O=C(NO)c1cccc(C(=O)N/N=C/c2cc3c(cc2Br)OCO3)c1,0,1,nt
C[C@@H]1CN([C@@H](C)CO)C(=O)c2cc(NS(=O)(=O)c3ccc(F)cc3)ccc2O[C@@H]1CN(C)Cc1ccc(Oc2ccccc2)cc1,-33,3,nt
C[C@H](CO)N1C[C@H](C)[C@@H](CN(C)Cc2ccc3c(c2)OCO3)Oc2ccc(NC(=O)Nc3ccc4c(c3)OCO4)cc2CC1=O,nt,nt,-1
C[C@H](CO)N1C[C@H](C)[C@H](CN(C)C(=O)Nc2ccc(C(F)(F)F)cc2)Oc2ccc(NC(=O)Nc3ccc(F)cc3)cc2C1=O,-45,12,-2
C[C@@H]1CCCCO[C@H](CN(C)C(=O)Nc2ccc(C(F)(F)F)cc2)[C@H](C)CN([C@@H](C)CO)C(=O)c2cc(NC(=O)Nc3ccccc3)ccc2O1,nt,nt,0
C[C@@H]1CN([C@@H](C)CO)C(=O)Cc2cc(NC(=O)NC3CCCCC3)ccc2O[C@H]1CN(C)Cc1ccc(C(=O)Nc2ccccc2N)cc1,nt,nt,0
C[C@@H]1CCCCO[C@@H](CN(C)Cc2ccc(Cl)c(Cl)c2)[C@@H](C)CN([C@H](C)CO)C(=O)c2cc(NS(=O)(=O)c3ccc(Cl)cc3)ccc2O1,-13,72*,-2
C[C@@H]1CN([C@@H](C)CO)C(=O)c2cccc(NS(=O)(=O)c3ccc(F)cc3)c2O[C@@H]1CN(C)Cc1ccc(-c2ccccc2)cc1,-68,66*,0
C[C@@H]1CN([C@@H](C)CO)C(=O)Cc2cc(NC(=O)Nc3ccc(F)cc3)ccc2O[C@H]1CN(C)Cc1ccc(C(F)(F)F)cc1,nt,nt,-1
C[C@@H]1CCCCO[C@@H](CN(C)C(=O)Nc2ccc(F)cc2)[C@@H](C)CN([C@H](C)CO)C(=O)c2cc(NS(C)(=O)=O)ccc2O1,10,-3,nt
COc1ccc(S(=O)(=O)Nc2ccc3c(c2)C(=O)N([C@H](C)CO)C[C@@H](C)[C@H](CN(C)Cc2ccc(C(F)(F)F)cc2)O3)cc1,nt,5,0
C[C@H](CO)N1C[C@H](C)[C@@H](CN(C)CC2CC2)Oc2c(NC(=O)CCCCCC(=O)Nc3ccccc3N)cccc2C1=O,6,72*,0
COc1ccc(S(=O)(=O)N(C)C[C@@H]2Oc3c(NC(=O)c4ccc(-c5nccs5)cc4)cccc3C(=O)N([C@H](C)CO)C[C@@H]2C)cc1,-16,74*,1
Cc1cc(C(=O)Nc2cccc3c2O[C@H](CN(C)Cc2ccc(C(F)(F)F)cc2)[C@@H](C)CN([C@H](C)CO)C3=O)n(C)n1,-18,69*,1
C[C@@H]1CCCCO[C@H](CN(C)Cc2ccc(C(F)(F)F)cc2)[C@H](C)CN([C@@H](C)CO)C(=O)c2cc(NS(=O)(=O)c3ccc(Cl)cc3)ccc2O1,nt,nt,0
C[C@@H]1CCCCO[C@H](CN(C)C(=O)Nc2ccc(C(F)(F)F)cc2)[C@@H](C)CN([C@H](C)CO)C(=O)c2cc(NC(=O)Nc3ccc(C(F)(F)F)cc3)ccc2O1,-23,65*,0
C[C@H](CO)N1C[C@H](C)[C@H](CN(C)Cc2ccc(C(=O)Nc3ccccc3N)cc2)Oc2ccc(NC(=O)CCC(F)(F)F)cc2CC1=O,29,53,0
Cc1noc(C)c1S(=O)(=O)Nc1ccc2c(c1)C(=O)N([C@@H](C)CO)C[C@H](C)[C@@H](CN(C)Cc1ccc(C(F)(F)F)cc1)O2,-8,65*,nt
COc1ccc([Si](C)(C)[C@H]2[C@H](CCO)O[C@@]3(C(=O)N(Cc4ccccc4)c4ccc(NC(=O)[C@H](C)O)cc43)[C@@H]2C)cc1,nt,nt,0
C[C@@H]1CCCCO[C@H](CN(C)C(=O)Nc2ccc(C(F)(F)F)cc2)[C@H](C)CN([C@H](C)CO)C(=O)c2cc(NC(=O)c3ccccc3)ccc2O1,nt,nt,-1
COC(=O)CCCCCCC(=O)N/N=C/c1ccccc1OCCO,5,-9,1
C[C@@H]1CN([C@@H](C)CO)C(=O)Cc2cc(NS(=O)(=O)c3ccccc3)ccc2O[C@@H]1CN(C)Cc1ccc(Oc2ccccc2)cc1,-20,45,0
O=C(CCCCC(=O)N/N=C/c1cc(Br)cs1)NO,9,13,-1
C[C@@H]1CN([C@H](C)CO)C(=O)c2cc(NC(=O)CCCCCC(=O)Nc3ccccc3N)ccc2O[C@H]1CN(C)C(=O)NC1CCCCC1,9,-10,nt
C[C@@H]1CN([C@@H](C)CO)C(=O)c2cc(N(C)C)ccc2O[C@@H]1CN(C)Cc1ccc(C(=O)Nc2ccccc2N)cc1,28,61*,nt
Cc1ccc(S(=O)(=O)N(C)C[C@@H]2Oc3ccc(NC(=O)Cc4ccccc4)cc3CC(=O)N([C@@H](C)CO)C[C@H]2C)cc1,nt,nt,0

# High-throughput results deposited in PubChem by Broad Institute.
